Measured values as given in ChEMBL document CHEMBL1153433, “Design and synthesis of 2-amino-4-methylpyridine analogues as inhibitors for inducible nitric oxide synthase and in vivo evaluation of [18F]6-(2-fluoropropyl)-4-methyl-pyridin-2-amine as a potential PET tracer for inducible nitric oxide synthase” (J Med Chem, 2009).

How the values were obtained:
Lung [1] = test: Biodistribution in LPS treated C57BL/6N mouse lung at 50 uCi/110 uL, iv administered 6 hrs […] LPS challenge measured after 2 hrs post drug dose; format: ADME, organism-based; conditions: in vivo
Method in brief: (§1)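 Male C57BL/6N mice, 6-8 weeks; LPS (E. coli O127:B8) in PBS, 10 mg/kg i.v., given 6 h before tracer. HPLC-purified [18F]tracer ~50 μCi in 10% ethanol/saline i.v. via tail vein. Killed at 5 min, 30 min, 1 h or 2 h; tissues weighed and gamma-counted against diluted injectate standards. Reported as %ID/g, mean ± SD, n = 4.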

[2] = Metabolic stability in Sprague-Dawley rat whole blood at 400 uCi after 1 hr; format: ADME, tissue-based; conditions: read-out: Stability
Method in brief: (§2)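 Heparinized whole blood (5 mL) from a mature male Sprague-Dawley rat incubated with ~400 μCi [18F]tracer at 37 °C for 5 min to 2 h. Aliquots lysed with 3 volumes of ethanol and centrifuged; supernatant and pellet gamma-counted. Supernatant species analysed by silica TLC (ethyl acetate), identified by co-elution with non-radioactive standard.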

[3] = Metabolic stability in Sprague-Dawley rat whole blood at 400 uCi after 2 hrs; format: ADME, tissue-based; conditions: read-out: Stability; method in brief: as §2
[4] = Metabolic stability in Sprague-Dawley rat plasma assessed as parent compound remaining at 400 uCi, iv after 30 mins by HPLC; format: ADME, organism-based; conditions: read-out: Stability
Method in brief: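 Anesthetized male Sprague-Dawley rat given 400 μCi [18F]tracer in 10% ethanol/saline i.v. via tail vein. Blood drawn by cardiac puncture at 5 and 30 min. Plasma separated by centrifugation, treated with 3 equivalents of acetonitrile and centrifuged; supernatant filtered and analysed by HPLC. Samples kept on ice.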

Blood [5] = test: Biodistribution in LPS treated C57BL/6N mouse blood at 50 uCi/110 uL, iv administered 6 hrs […] LPS challenge measured after 2 hrs post drug dose; format: ADME, organism-based; conditions: in vivo
Method in brief: (§3)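 Male C57BL/6N mice aged 6-8 weeks received E. coli O127:B8 LPS in PBS, 10 mg/kg i.v., 6 h before tracer. Tracer ~50 μCi in 10% ethanol/saline, i.v. tail vein. Sacrifice was at 5 min, 30 min, 1 h or 2 h post-injection. Organs were weighed and gamma-counted with injectate standards. Data are %ID/g, mean ± SD, n = 4.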

Blood [6] = test: Biodistribution in C57BL/6N mouse blood at 50 uCi/110 uL, iv after 2 hrs; format: ADME, organism-based; conditions: in vivo
Method in brief: (§4)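 Untreated (control) male C57BL/6N mice aged 6-8 weeks. HPLC-purified tracer, ~50 μCi in 10% ethanol/saline, given i.v. via the tail vein. Mice were sacrificed at 5 min, 30 min, 1 h and 2 h post-injection. Tissues were removed, weighed and gamma-counted against diluted injectate standards. Data are %ID/g, mean ± SD, n = 4.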

Lung [7] = test: Biodistribution in LPS treated C57BL/6N mouse lung at 50 uCi/110 uL, iv administered 6 hrs […] LPS challenge measured after 5 mins post drug dose; format: ADME, organism-based; conditions: in vivo; method in brief: as §1
Lung [8] = test: Biodistribution in C57BL/6N mouse lung at 50 uCi/110 uL, iv after 5 mins; format: ADME, organism-based; conditions: in vivo; method in brief: as §4
Lung [9] = test: Biodistribution in LPS treated C57BL/6N mouse lung at 50 uCi/110 uL, iv administered 6 hrs […] LPS challenge measured after 1 hr post drug dose; format: ADME, organism-based; conditions: in vivo; method in brief: as §1
Liver [10] = test: Biodistribution in LPS treated C57BL/6N mouse liver at 50 uCi/110 uL, iv administered 6 hrs […] LPS challenge measured after 5 mins post drug dose; format: ADME, organism-based; conditions: in vivo; method in brief: as §1
Liver [11] = test: Biodistribution in LPS treated C57BL/6N mouse liver at 50 uCi/110 uL, iv administered 6 hrs […] LPS challenge measured after 30 mins post drug dose; format: ADME, organism-based; conditions: in vivo, 0.5 h; method in brief: as §1
Liver [12] = test: Biodistribution in C57BL/6N mouse liver at 50 uCi/110 uL, iv after 30 mins; format: ADME, organism-based; conditions: in vivo, 0.5 h; method in brief: as §4
Bone [13] = test: Biodistribution in C57BL/6N mouse bone at 50 uCi/110 uL, iv after 2 hrs; format: ADME, organism-based, Bone element; conditions: in vivo; method in brief: as §4
Liver [14] = test: Biodistribution in C57BL/6N mouse liver at 50 uCi/110 uL, iv after 1 hr; format: ADME, organism-based; conditions: in vivo; method in brief: as §4
Liver [15] = test: Biodistribution in C57BL/6N mouse liver at 50 uCi/110 uL, iv after 2 hrs; format: ADME, organism-based; conditions: in vivo; method in brief: as §4
Kidney [16] = test: Biodistribution in LPS treated C57BL/6N mouse kidney at 50 uCi/110 uL, iv administered 6 hrs […] LPS challenge measured after 1 hr post drug dose; format: ADME, organism-based; conditions: in vivo; method in brief: as §3
Kidney [17] = test: Biodistribution in C57BL/6N mouse kidney at 50 uCi/110 uL, iv after 1 hr; format: ADME, organism-based; conditions: in vivo; method in brief: as §4
Muscle tissue [18] = test: Biodistribution in C57BL/6N mouse muscle at 50 uCi/110 uL, iv after 5 mins; format: ADME, organism-based; conditions: in vivo; method in brief: as §4
Blood [19] = test: Biodistribution in LPS treated C57BL/6N mouse blood at 50 uCi/110 uL, iv administered 6 hrs […] LPS challenge measured after 30 mins post drug dose; format: ADME, organism-based; conditions: in vivo, 0.5 h; method in brief: as §3
Blood [20] = test: Biodistribution in C57BL/6N mouse blood at 50 uCi/110 uL, iv after 30 mins; format: ADME, organism-based; conditions: in vivo, 0.5 h; method in brief: as §4
Blood [21] = test: Biodistribution in LPS treated C57BL/6N mouse blood at 50 uCi/110 uL, iv administered 6 hrs […] LPS challenge measured after 5 mins post drug dose; format: ADME, organism-based; conditions: in vivo; method in brief: as §3
Muscle tissue [22] = test: Biodistribution in LPS treated C57BL/6N mouse muscle at 50 uCi/110 uL, iv administered 6 hrs […] LPS challenge measured after 30 mins post drug dose; format: ADME, organism-based; conditions: in vivo, 0.5 h; method in brief: as §1
Muscle tissue [23] = test: Biodistribution in LPS treated C57BL/6N mouse muscle at 50 uCi/110 uL, iv administered 6 hrs […] LPS challenge measured after 2 hrs post drug dose; format: ADME, organism-based; conditions: in vivo; method in brief: as §1
Heart [24] = test: Biodistribution in LPS treated C57BL/6N mouse heart at 50 uCi/110 uL, iv administered 6 hrs […] LPS challenge measured after 30 mins post drug dose; format: ADME, organism-based; conditions: in vivo, 0.5 h; method in brief: as §3
Heart [25] = test: Biodistribution in LPS treated C57BL/6N mouse heart at 50 uCi/110 uL, iv administered 6 hrs […] LPS challenge measured after 2 hrs post drug dose; format: ADME, organism-based; conditions: in vivo; method in brief: as §3
Brain [26] = test: Biodistribution in LPS treated C57BL/6N mouse brain at 50 uCi/110 uL, iv administered 6 hrs […] LPS challenge measured after 5 mins post drug dose; format: ADME, organism-based; conditions: in vivo; method in brief: as §3
Brain [27] = test: Biodistribution in C57BL/6N mouse brain at 50 uCi/110 uL, iv after 5 mins; format: ADME, organism-based; conditions: in vivo; method in brief: as §4
Brain [28] = test: Biodistribution in C57BL/6N mouse brain at 50 uCi/110 uL, iv after 1 hr; format: ADME, organism-based; conditions: in vivo; method in brief: as §4
Brain [29] = test: Biodistribution in LPS treated C57BL/6N mouse brain at 50 uCi/110 uL, iv administered 6 hrs […] LPS challenge measured after 2 hrs post drug dose; format: ADME, organism-based; conditions: in vivo; method in brief: as §3
Brain [30] = test: Biodistribution in C57BL/6N mouse brain at 50 uCi/110 uL, iv after 2 hrs; format: ADME, organism-based; conditions: in vivo; method in brief: as §4
Bone [31] = test: Biodistribution in LPS treated C57BL/6N mouse bone at 50 uCi/110 uL, iv administered 6 hrs […] LPS challenge measured after 5 mins post drug dose; format: ADME, organism-based, Bone element; conditions: in vivo; method in brief: as §3
Bone [32] = test: Biodistribution in C57BL/6N mouse bone at 50 uCi/110 uL, iv after 5 mins; format: ADME, organism-based, Bone element; conditions: in vivo; method in brief: as §4
Bone [33] = test: Biodistribution in C57BL/6N mouse bone at 50 uCi/110 uL, iv after 1 hr; format: ADME, organism-based, Bone element; conditions: in vivo; method in brief: as §4

Drug uptake (Lung [1]): 0.18 % ID/g
remaining at 1 h, 400 uCi [2]: 80%
remaining at 2 h, 400 uCi [3]: 75%
remaining at 0.5 h [4]: 20.2%
Drug uptake (Blood [5]): 0.23 % ID/g
Drug uptake (Blood [6]): 0.27 % ID/g
Drug uptake (Lung [7]): 4.32 % ID/g
Drug uptake (Lung [8]): 3.33 % ID/g
Drug uptake (Lung [9]): 0.73 % ID/g
Drug uptake (Liver [10]): 24.6 % ID/g
Drug uptake (Liver [11]): 7.06 % ID/g
Drug uptake (Liver [12]): 10.7 % ID/g
Drug uptake (Bone [13]): 5.59 % ID/g
Drug uptake (Liver [14]): 2.59 % ID/g
Drug uptake (Liver [15]): 0.74 % ID/g
Drug uptake (Kidney [16]): 3.95 % ID/g
Drug uptake (Kidney [17]): 2.2 % ID/g
Drug uptake (Muscle tissue [18]): 1.25 % ID/g
Drug uptake (Blood [19]): 2.09 % ID/g
Drug uptake (Blood [20]): 1.22 % ID/g
Drug uptake (Blood [21]): 3.69 % ID/g
Drug uptake (Muscle tissue [22]): 1.06 % ID/g
Drug uptake (Muscle tissue [23]): 0.23 % ID/g
Drug uptake (Heart [24]): 1.02 % ID/g
Drug uptake (Heart [25]): 0.12 % ID/g
Drug uptake (Brain [26]): 1.81 % ID/g
Drug uptake (Brain [27]): 1.6 % ID/g
Drug uptake (Brain [28]): 0.11 % ID/g
Drug uptake (Brain [29]): 0.07 % ID/g
Drug uptake (Brain [30]): 0.07 % ID/g
Drug uptake (Bone [31]): 1.59 % ID/g
Drug uptake (Bone [32]): 1.52 % ID/g
Drug uptake (Bone [33]): 2.57 % ID/g
Structure (SMILES): Cc1cc(N)nc(CC(C)[18F])c1 (stereo not drawn)
